Bioassay records as filed in PubChem BioAssay.
PLC-gamma1 inh: inhibitors of human phospholipase C gamma1. purified PLC-gamma1, fluorogenic substrate, fluorescence. inhibition, % at 12.2 µM. P19174. hit rate 0.84% among 370,000; in the data active = inhibition above about 9.5%
NRP1-CendR mod: modulators of CendR peptide binding to human neuropilin-1 | FAM-RPARPAR peptide binding to NRP-1, fluorescence polarization | O14786 | inhibition, % at 25 µM | hit rate 0.85% among 360,000;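 active = inhibition or corrected inhibition above about 18%, plus a signal ratio from 0.5 to 1.5, limit read from the data, passing the limit was not always enough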
PLC-beta3 inh: blocks human PLC-beta3 enzyme activity; Q01970; Purified PLC-beta3, fluorogenic substrate, fluorescence; inhibition, % at 12.2 µM; hit rate 0.18% among 370,000; in the data active = inhibition above about 11%
DDE Tn6 FP inh: DD(E)-Tn6 binding inhibition, primary FP screen | Fibrin DD(E) TRITC-Tn6 fluorescence polarization displacement | inhibition, % at 8.3 µM | hit rate 0.21% among 370,000;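 active = inhibition above a per-campaign cutoff: mean of compounds within control limits plus 3 SD, cut at about 15% in these data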
proKLK7 act: activators of human kallikrein-7 zymogen; P49862; purified proKLK7, EDANS-DABCYL substrate fluorescence; 100% is mature enzyme control, 0% vehicle; activation, % at 7 µM; hit rate 0.9% among 370,000; AID 652039;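 active = activation above the mean of all tested compounds plus 3 SD, computed per campaign excluding outliers beyond control limits, cut at about 13% in these data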
Target sequence (P49862 whole entry, looked up): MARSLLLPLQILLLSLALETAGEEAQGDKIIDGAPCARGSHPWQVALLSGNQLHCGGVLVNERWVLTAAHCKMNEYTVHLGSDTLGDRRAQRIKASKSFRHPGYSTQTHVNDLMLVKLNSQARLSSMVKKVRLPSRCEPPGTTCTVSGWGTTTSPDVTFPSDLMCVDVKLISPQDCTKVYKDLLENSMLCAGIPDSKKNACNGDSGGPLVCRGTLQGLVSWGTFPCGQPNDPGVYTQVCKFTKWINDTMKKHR
DDE Tn7 FP inh: inhibitors of Tn7 peptide binding to human fibrin DD(E); P02675; FP displacement of FITC-Tn7 peptide from fibrin DD(E); 0% = median of compound wells per plate; inhibition, % at 8.3 µM; hit rate 0.13% among 370,000;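 active = inhibition above the mean of compounds falling within the control limits plus 3 SD of them, cut at about 14% in these data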
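Measure: % inhibition scaled between sample-field median and high-control FP; Test system: human fibrin DD(E); Quantity: 2 µM final DD(E) protein; Doses: one dose, 8.3 µM nominal; Schedule: compound with protein 10 min, then 3 h after probe, room temperature; Detection: fluorescence polarization; Medium: Tris buffer with calcium and detergent, pH 7.8.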
proKLK7 act conf: proKLK7 activation, confirmation; purified proKLK7, EDANS-DABCYL substrate fluorescence; scaled: vehicle 0, mature enzyme 100; hit rate 68% among 3,200; shares compounds with proKLK7 act; activation, % at 7 µM;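 active = activation, as change over the incubation, above the mean of all tested compounds plus 3 SD, cut at about 13% in these data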
EDANS-DABCYL int: optically interferes with EDANS-DABCYL signal, flagging KLK7 hits | EDANS-DABCYL substrate fluorescence interference, no enzyme, 4 h; solvent 0%, active enzyme control 100% | hit rate 80% among 3,200 | AID 686952 | activation, % at 7 µM | shares compounds with proKLK7 act;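 active = activation above the all-compound mean plus 3 SD, ignoring values outside control-based bounds, cut at about 4.8% in these data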;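 also: value is the 4 h activation minus the activation read at time zero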
Each line names hits and unclear results; the compound was inactive in the other large screens (follow-up assays come after a bar, where shown). This is a sample that favours compounds with a hit; in the whole collection about 3% have one here.

C[C@@H]1C(c2ccc(F)cc2)=NN(c2ccccc2)[C@H]1C(=O)N1CCOC1=O	proKLK7 act 21.3 | proKLK7 act conf 12.6 | EDANS-DABCYL int 24.1
Brc1ccc(-c2cn3cccnc3n2)cc1	proKLK7 act 24 | proKLK7 act conf 23 | EDANS-DABCYL int 27
CCCC[C@H](C(=O)N(C)c1ccccc1)[C@@H](O)c1ccc(Cl)cc1	none (no result: NRP1-CendR mod)
Cc1cc2cc3c(=O)[nH]c(=O)nc-3n(CC(O)C(O)C(O)CO)c2cc1C (stereo unspecified)	NRP1-CendR mod 25, proKLK7 act 48 | proKLK7 act conf 61 | EDANS-DABCYL int 71
Cc1ccccc1N1C(=O)c2cccc3c(N(C)CCO)ccc(c23)C1=O	proKLK7 act 13.3 | proKLK7 act conf inactive | EDANS-DABCYL int 10.2
O=C(CCCCCn1c(=S)[nH]c2ccc(N3CCOCC3)cc2c1=O)NCc1cccc(Cl)c1	proKLK7 act 16.5 | proKLK7 act conf inactive | EDANS-DABCYL int inactive
CCCCCC[N+](C)(C)CC/C=C1/c2ccccc2Sc2ccc(Cl)cc21	none
COc1ccc2cc(C(=O)C3CCCN(Cc4ccccn4)C3)ccc2c1 (stereo unspecified)	proKLK7 act 38.8 | proKLK7 act conf inactive | EDANS-DABCYL int inactive
O=C1CCC[C@H]2C[C@H](NCc3ccc(F)cc3F)CC[C@]23CCCN13	none (no result: NRP1-CendR mod, proKLK7 act)
O=c1c2cc(N3CCOCC3)ccc2[nH]c(=S)n1Cc1ccccn1	proKLK7 act 79.6 | proKLK7 act conf 20.6 | EDANS-DABCYL int 19.7
O=C(CCN1C(=O)/C(=C/c2ccco2)SC1=S)Nc1ccc(O)cc1C(=O)O	none
Cc1cccnc1NC(=O)c1ccc([N+](=O)[O-])o1	proKLK7 act 17.4 | proKLK7 act conf 19.1 | EDANS-DABCYL int 20.8
O=C1NCCN1CCN1C(=O)c2ccccc2NC1c1ccccc1 (stereo unspecified)	proKLK7 act 20 | proKLK7 act conf 30 | EDANS-DABCYL int 33
Oc1cnc2ccccc2c1CN1CCOCC1	proKLK7 act 15 | proKLK7 act conf inactive | EDANS-DABCYL int 6.9
COc1ccc(C(C)c2cn(C)c3ccccc23)cc1 (stereo unspecified)	none (no result: NRP1-CendR mod)
CCCCCCNC(=O)C1CSCCS(=O)(=O)N1Cc1ccc(OC)cc1 (stereo unspecified)	none (no result: NRP1-CendR mod)
O=c1cc(CO)oc(C(Nc2ccccn2)c2ccc(F)cc2)c1O (stereo unspecified)	none
Cc1cc(NC(=O)COC(=O)c2ccccc2NCCO)no1	proKLK7 act 34 | proKLK7 act conf 27 | EDANS-DABCYL int 24
CCn1c(=O)n(CC(=O)N2CCN(C(C)=O)CC2)c(=O)c2ccccc21	none (no result: NRP1-CendR mod)
Cc1c(C)c2c(OCC(=O)N3CCC[C@H]3C(=O)O)cc3c(c2oc1=O)CCC(C)(C)O3	proKLK7 act 70.8 | proKLK7 act conf 70.7 | EDANS-DABCYL int 70.4
Cc1cc(=O)oc2c(O)c(O)ccc12	none
CC(C)C(c1nnnn1Cc1ccccc1)N(Cc1ccco1)Cc1cccs1 (stereo unspecified)	none
COc1ccc(CN2C(=O)CCCC2(C)c2nnnn2-c2ccc3c(c2)OCCO3)cc1 (stereo unspecified)	none (no result: NRP1-CendR mod)
CN(C)S(=O)(=O)N1CCN(c2ccc([N+](=O)[O-])c(N3CCOCC3)c2)CC1	none
CCN1CCN(Cc2c(O)ccc3c(C)cc(=O)oc23)CC1	proKLK7 act 44 | proKLK7 act conf 71 | EDANS-DABCYL int 73
CCC(C)[C@@H](C(=O)OC)N(Cc1cn(Cc2ccccc2)nn1)S(=O)(=O)c1ccccc1Br (stereo partly specified)	none (no result: NRP1-CendR mod)
CCCN1C(=O)c2ccccc2NC1c1ccc(Cl)cc1 (stereo unspecified)	proKLK7 act 16 | proKLK7 act conf inactive | EDANS-DABCYL int 7.0
O=c1oc2c(CN3CCCCC3)c(O)ccc2cc1-c1nc2ccccc2[nH]1	none
COC(=O)[C@@H]1C[C@@]2(c3ccccc3)c3ccccc3N(S(=O)(=O)c3ccccc3)[C@H]2N1C(=O)CNC/C=C(\C)CCC=C(C)C	none (no result: NRP1-CendR mod)
CSc1ccc(-c2cccc3nncn23)cc1	proKLK7 act 21 | proKLK7 act conf 26 | EDANS-DABCYL int 25
COc1ccccc1-c1c(C)oc2c(CN3CCN(C)CC3)c(O)ccc2c1=O	proKLK7 act 62 | proKLK7 act conf 60 | EDANS-DABCYL int 74
COc1ccc(C(C)C)cc1-c1cc(C(=O)NCc2cc(C(F)(F)F)cc(C(F)(F)F)c2)[nH]n1	none
CCOC(=O)CC(=O)CSc1nc2c(cc1C#N)CCCCCC2	proKLK7 act 13 | proKLK7 act conf 60 | EDANS-DABCYL int 58
C=C(C)CSc1nc2c(cc1C#N)CCC2	none
CC(C)(C)OC(=O)/C=C/[C@@H](CCCCl)Sc1ccc(C(C)(C)C)cc1	none (no result: NRP1-CendR mod)
COc1ccccc1-c1c(C)oc2c(CN3CCN(CCO)CC3)c(O)ccc2c1=O	proKLK7 act 72 | proKLK7 act conf 68 | EDANS-DABCYL int 75
CCc1cc2c(COC(=O)CCNS(=O)(=O)c3cccc(C(F)(F)F)c3)cc(=O)oc2cc1O	proKLK7 act 48 | proKLK7 act conf 56 | EDANS-DABCYL int 57
O=S(=O)(C(=CNc1ccccc1)S(=O)(=O)c1ccccc1)c1ccccc1	none
C=CCc1c(O)c(CC)cc2c(C)cc(=O)oc12	proKLK7 act 90.1 | proKLK7 act conf 60.5 | EDANS-DABCYL int 65.8
CC[C@@H]1C(c2cccc(C)c2)=NN(c2ccccc2)[C@H]1C(=O)N1CCOC1=O	proKLK7 act 40.9 | proKLK7 act conf 55.5 | EDANS-DABCYL int 51.5
Cc1cc(=O)oc2c(CN3CCCC3)c(O)ccc12	proKLK7 act 45 | proKLK7 act conf 76 | EDANS-DABCYL int 75
Cc1ccccc1Cn1cc(CN2[C@@H](C)COc3cc(Br)ccc3S2(=O)=O)nn1	none (no result: NRP1-CendR mod)
Cc1ccc(N2CSC3=C(C#N)C(c4cccs4)CC(=O)N3C2)cc1 (stereo unspecified)	none
CS(=O)(=O)c1cccc(C(=O)Nc2ccc(-c3nc4ccccc4[nH]3)cc2)c1	proKLK7 act 84 | proKLK7 act conf 55 | EDANS-DABCYL int 63
COc1ccc(NC(C)=O)cc1NC(=O)c1c(C)noc1C	none
CCOC(=O)Cn1cc(CN2CCS(=O)(=O)N(Cc3ccc(F)cc3)C(C(=O)OC)C2)nn1 (stereo unspecified)	none (no result: NRP1-CendR mod)
Cc1cccn2c(=O)c3cc(C(=O)NCC4CCCO4)c(=N)n(C4CCCCC4)c3nc12 (stereo unspecified)	proKLK7 act 25 | proKLK7 act conf inactive | EDANS-DABCYL int inactive
